Published values gathered from unrelated publications.
Lines come from different studies, so protocols differ.
Target: Mitogen-activated protein kinase kinase kinase 7 (MAP3K7, Homo sapiens, UniProt O43318)
Residues used in one study (O43318 1-606): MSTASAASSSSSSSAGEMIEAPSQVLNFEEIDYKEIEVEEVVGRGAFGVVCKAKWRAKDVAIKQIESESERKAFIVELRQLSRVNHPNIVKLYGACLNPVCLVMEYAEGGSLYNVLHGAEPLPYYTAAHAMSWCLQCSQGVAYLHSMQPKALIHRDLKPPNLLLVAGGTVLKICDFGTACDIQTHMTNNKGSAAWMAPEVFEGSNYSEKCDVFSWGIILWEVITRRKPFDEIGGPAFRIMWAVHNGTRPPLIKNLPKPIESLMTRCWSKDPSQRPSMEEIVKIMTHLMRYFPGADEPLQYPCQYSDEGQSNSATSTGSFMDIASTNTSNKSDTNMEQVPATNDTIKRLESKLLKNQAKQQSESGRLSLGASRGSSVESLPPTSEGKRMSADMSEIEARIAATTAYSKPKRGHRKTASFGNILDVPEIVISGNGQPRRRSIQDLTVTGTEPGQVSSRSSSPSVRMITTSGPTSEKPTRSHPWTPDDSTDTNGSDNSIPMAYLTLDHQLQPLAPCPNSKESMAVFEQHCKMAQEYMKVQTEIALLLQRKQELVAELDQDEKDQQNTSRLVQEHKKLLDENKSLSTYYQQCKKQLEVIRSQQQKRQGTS

`CC#CC(=O)N1CCC[C@H]1c1nc(-c2ccc(C(=O)Nc3ccccn3)cc2)c2c(N)nccn12` gave an inhibition of 12% (enzyme activity; inhibitor; 1 µM).
The remaining binding of `CCCCC(=O)Nc1ccc(-c2ccc3ncn(CCC)c(=O)c3c2)cn1` is reported as 87% (binding; competition with immobilised ligand; 0.5 µM).
With `C[C@H]1CC[C@H](n2c3cnccc3c3cnc(Nc4ccc5c(n4)CCN(C(=O)CO)C5)nc32)CC1` the remaining binding was 47% (binding; competition with immobilised ligand; 1 µM).
For `Cc1cc(O)c(-c2ccc([C@@H](C)CN(C)C)cc2)c2c1[nH]c(=O)c1sccc12`, the inhibition was -18.1% (enzyme activity; inhibitor; 0.1 µM).
For `CS(=O)(=O)c1ccccc1Nc1nc(Nc2ccnc(CO)c2)ncc1Cl`, the remaining activity was 70.7% (enzyme activity; inhibitor; 1 µM).
With `C=CC(=O)N1CCC([C@@H]2CCNc3c(C(N)=O)c(-c4ccc(Oc5ccccc5)cc4)nn32)CC1` the inhibition was 19% (enzyme activity; inhibitor; 1 µM).
`CS(=O)(=NC#N)c1ccccc1Nc1nc(Nc2ccc(CO)nc2)ncc1Cl` (centres unmarked) gave a remaining activity of 55.8% (enzyme activity; inhibitor; 1 µM).
For `CN1CCN(C(=O)c2ccc(NC(=O)Nc3ccc(N(C)c4ccnc(Nc5ccc(CS(C)(=O)=O)cc5)n4)cc3)cc2)CC1`, the remaining binding was 25% (binding; competition with immobilised ligand; 1 µM).
